The values that follow come from ChEMBL document CHEMBL4251683, “Improved Dose-Response Relationship of (+)-Discodermolide-Taxol Hybrid Congeners” (2018).

Molecules are shown by their SMILES. Calls of active or inactive are those of the source. The calls are words filed in the database; no cut-off is given here.

Test [1] is filed under the species Bos taurus. As to the kind of experiment: Induction of bovine brain tubulin alpha polymerization assessed as alpha tubulin expression by measuring pellet/supernatant and pellet fraction level at 3 uM after 1 hr by immunoblot method (reference value: 10.4%). The gist of the method:
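Purified bovine brain tubulin incubated 30 min at 37 °C with 3 μM compound in MEM–glycerol buffer, 2 mM GTP, pH 6.9. Spun at 120000g, 37 °C, 1 h. Supernatant and SDS-solubilized pellet run on SDS-PAGE, α-tubulin quantified by Western blot, % polymerized calculated as P/(S + P).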
For orientation: In western blotting, separated proteins are transferred to a membrane and probed.

Test [2] concerns HEY. Put plainly: Induction of senescence in human HEY cells assessed as increase in PAI1 mRNA expression level at EC80 concentration after 6 days by qRT-PCR analysis. The class given is functional, cell-based. The gist of the method: (§1)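 Cells treated 6 days at EC80 doses (derived from dose-response data) and analysed for SASP transcripts by qRT-PCR. Expression was normalised to cyclophilin B and expressed relative to vehicle-treated asynchronous cells. Bars are mean ± SEM (n = 2).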

The subject of test [3] is HEY. As to the kind of experiment: Induction of senescence in human HEY cells at EC80 concentration after 3 to 6 days by DAPI staining based flow cytometry. The class given is functional. The gist of the method:
(§2)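 Compounds given at approximately EC80 (taken from the cell's own dose-response data) for 3 to 6 days depending on line. Floating and trypsinized adherent cells were pooled, washed 3–5 times in warm PBS, and stained with DAPI (1/10,000) in PBS with 4% FBS on ice. Flow cytometry counted 10 000 cells per gate: dead = DAPI+, senescent = SSC+ DAPI−. Duplicate experiments, mean ± SEM.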
On the technique in general: A flow cytometer gives signals particle by particle.

Test [4] concerns Hs-578T. Put plainly: Induction of senescence in human Hs578T cells at EC80 concentration after 3 to 6 days by DAPI staining based flow cytometry. The class given is functional. The essentials: as §2
Test [5] relates to Hs-578T. As to the kind of experiment: Induction of cell death in human Hs578T cells at EC80 concentration after 3 to 6 days by DAPI staining based flow cytometry. The class given is functional. The gist of the method: as §2
Test [6] deals with BT-549. Put plainly: Induction of cell death in human BT549 cells at EC80 concentration after 3 to 6 days by DAPI staining based flow cytometry. The class given is functional. The essentials:
as §2

Test [7] has as its system MDA-MB-468. As to the kind of experiment: Induction of cell death in human MDA-MB-468 cells at EC80 concentration after 3 to 6 days by DAPI staining based flow cytometry. Format: functional. The essentials:
as §2

Test [8] concerns BT-549. Put plainly: Induction of senescence in human BT549 cells at EC80 concentration after 3 to 6 days by DAPI staining based flow cytometry. Format: functional. The gist of the method:
as §2

The subject of test [9] is MDA-MB-468. As to the kind of experiment: Induction of senescence in human MDA-MB-468 cells at EC80 concentration after 3 to 6 days by DAPI staining based flow cytometry. The class given is functional. The gist of the method: as §2
For test [10], the system named is HEY. Put plainly: Induction of senescence in human HEY cells assessed as increase in IL-8 mRNA expression level at EC80 concentration after 6 days by qRT-PCR analysis. Format: functional, cell-based. The gist of the method: as §1
Test [11] relates to HEY. As to the kind of experiment: Induction of senescence in human HEY cells assessed as increase in CXCL1 mRNA expression level at EC80 concentration after 6 days by qRT-PCR analysis. Format: functional, cell-based. The essentials:
as §1
(In general: In qPCR the cycle at which signal appears reflects the starting amount.)

For test [12], the system named is HCC1143. As to the kind of experiment: Antiproliferative activity against human HCC1143 cells after 3 to 7 days by SRB assay. The class given is functional, cell-based. The essentials: (§3)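 Sulforhodamine B total-protein read-out on adherent cells maintained in RPMI with 10% FBS. Seeding was 900–4000 cells per well depending on line, with 24 h allowed for attachment. Six replicate wells per concentration, exposure for three cell doublings (3 to 7 days); DMSO final below 0.01%. Logistic sigmoidal fit by nonlinear least squares gave EC50, EMax and AUC; experiments repeated at least three times.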

For test [13], the system named is MDA-MB-468. As to the kind of experiment: Antiproliferative activity against human MDA-MB-468 cells after 3 to 7 days by SRB assay. Format: functional, cell-based. The essentials:
as §3

Test [14] concerns Hs-578T. Put plainly: Antiproliferative activity against human Hs578T cells after 3 to 7 days by SRB assay. The class given is functional, cell-based. The essentials: as §3
Test [15] concerns BT-549. Put plainly: Antiproliferative activity against human BT549 cells after 3 to 7 days by SRB assay. Format: functional, cell-based. The gist of the method: as §3
Test [16] has as its system MDA-MB-157. Put plainly: Antiproliferative activity against human MDA-MB-157 cells after 3 to 7 days by SRB assay. The class given is functional, cell-based. The gist of the method:
as §3

For test [17], the system named is BT-20. As to the kind of experiment: Antiproliferative activity against human BT20 cells after 3 to 7 days by SRB assay. Format: functional, cell-based. The gist of the method: as §3
In test [18] the test system is A549. As to the kind of experiment: Antiproliferative activity against human A549 cells after 3 to 7 days by SRB assay. Format: functional, cell-based. The essentials: as §3
The test system of test [19] is MCF7. Put plainly: Antiproliferative activity against human MCF7 cells after 3 to 7 days by SRB assay. Format: functional, cell-based. The essentials:
as §3

Test [20] has as its system HEY. Put plainly: Antiproliferative activity against human HEY cells after 3 to 7 days by SRB assay. The class given is functional, cell-based. The essentials:
as §3

Test [21] has as its system MDA-MB-468. Put plainly: Induction of senescence in human MDA-MB-468 cells assessed as increase in IL-8 mRNA expression level at EC80 concentration after 6 days by qRT-PCR analysis. The class given is functional, cell-based. The gist of the method: as §1
Test [22] relates to MDA-MB-468. As to the kind of experiment: Induction of senescence in human MDA-MB-468 cells assessed as increase in CXCL1 mRNA expression level at EC80 concentration after 6 days by qRT-PCR analysis. Format: functional, cell-based. The gist of the method: as §1
The subject of test [23] is MDA-MB-468. As to the kind of experiment: Induction of senescence in human MDA-MB-468 cells assessed as increase in PAI1 mRNA expression level at EC80 concentration after 6 days by qRT-PCR analysis. Format: functional, cell-based. The essentials:
as §1

Take `C=C/C=C\[C@H](C)[C@H](OC(=O)NCCCCNC(=O)c1ccc(N=[N+]=[N-])cc1)[C@@H](C)[C@H](O)[C@@H](C)C/C(C)=C\[C@H](C)[C@@H](O)[C@@H](C)/C=C\[C@@H](O)C[C@@H]1OC(=O)[C@H](C)[C@@H](O)[C@H]1C`: the Activity in [1] was 52.2%; in test [3] it was 10 - 15%; in [4] it was 15 - 18%; in test [8], less than 10%; in [9], less than 10%. In addition, the outcome in [2], in test [6], in [7], in test [10] and in test [11] was Active. Besides, the result in [5] was inactive.

Turning to `C=C/C=C\[C@H](C)[C@H](OC(=O)NCCCNC(=O)c1cccc(N=[N+]=[N-])c1)[C@@H](C)[C@H](O)[C@@H](C)C/C(C)=C\[C@H](C)[C@@H](O)[C@@H](C)/C=C\[C@@H](O)C[C@@H]1OC(=O)[C@H](C)[C@@H](O)[C@H]1C`, the Activity was 60% in [1]; 10 - 15% in test [3]; 15 - 18% in test [4]; less than 10% in test [8]; less than 10% in test [9]. Further, the result in test [12], in test [13], in [14], in [15], in test [16] and in test [17] was Active. Also, the result in test [18], in test [19], in test [20], in test [2], in test [6] and in [7] was Active. Moreover, the outcome in [10], in test [11], in test [21], in test [22] and in test [23] was Active. Moreover, the outcome in test [5] was inactive.

Take `C=C/C=C\[C@H](C)[C@H](OC(=O)NCCNC(=O)c1ccc(N=[N+]=[N-])cc1)[C@@H](C)[C@H](O)[C@@H](C)C/C(C)=C\[C@H](C)[C@@H](O)[C@@H](C)/C=C\[C@@H](O)C[C@@H]1OC(=O)[C@H](C)[C@@H](O)[C@H]1C`: the Activity in [1] was 54.6%; in test [3], 10 - 15%; in test [4], 15 - 18%; in test [8], less than 10%; in [9] it was less than 10%. Moreover, the outcome in test [2], in [6], in test [7], in test [10] and in [11] was Active. In addition, the outcome in test [5] was inactive.

For `C=C/C=C\[C@H](C)[C@H](OC(=O)NCCCNC(=O)c1ccc(N=[N+]=[N-])cc1)[C@@H](C)[C@H](O)[C@@H](C)C/C(C)=C\[C@H](C)[C@@H](O)[C@@H](C)/C=C\[C@@H](O)C[C@@H]1OC(=O)[C@H](C)[C@@H](O)[C@H]1C`, the Activity is 64.2% in test [1]; 10 - 15% in test [3]; 15 - 18% in test [4]; less than 10% in test [8]; less than 10% in test [9]. The result in test [12], in [13], in [14], in [15], in test [16] and in test [17] was Active. The outcome in [18], in test [19], in test [20], in [2], in test [6] and in [7] was Active. For the same molecule, the result in test [10], in [11], in test [21], in test [22] and in [23] was Active. Also, the outcome in [5] was inactive.

Turning to `CC(=O)O[C@H]1C(=O)[C@@]2(C)[C@H]([C@H](OC(=O)c3ccccc3)[C@]3(O)C[C@H](OC(=O)[C@H](O)[C@@H](NC(=O)c4ccccc4)c4ccccc4)C(C)=C1C3(C)C)[C@]1(OC(C)=O)CO[C@@H]1C[C@@H]2O` [PACLITAXEL], the Activity is 15.8% in test [1], 10 - 15% in [3] and 15 - 18% in test [4]. For the same molecule, the outcome in test [12], in test [13], in [14], in test [15], in test [16] and in test [17] was Active. The result in [18], in test [19] and in test [20] was Active.

As to `C=C/C=C\[C@H](C)[C@H](OC(=O)NCCCNC(=O)c1ccc(C2(C(F)(F)F)N=N2)cc1)[C@@H](C)[C@H](O)[C@@H](C)C/C(C)=C\[C@H](C)[C@@H](O)[C@@H](C)/C=C\[C@@H](O)C[C@@H]1OC(=O)[C@H](C)[C@@H](O)[C@H]1C`, the Activity is 56.1% in [1]; 10 - 15% in [3]; 15 - 18% in test [4]; less than 10% in test [8]; less than 10% in test [9]. In addition, the outcome in [12], in test [13], in test [14], in test [15], in [16] and in test [17] was Active. Further, the outcome in [18], in test [19], in test [20], in test [2], in [6] and in test [7] was Active. The outcome in [10], in test [11], in [21], in test [22] and in test [23] was Active. The result in [5] was inactive.

`C=C/C=C\[C@H](C)[C@H](OC(N)=O)[C@@H](C)[C@H](O)[C@@H](C)C/C(C)=C\[C@H](C)[C@@H](O)[C@@H](C)/C=C\[C@@H](O)C[C@@H]1OC(=O)[C@H](C)[C@@H](O)[C@H]1C` [DISERMOLIDE]: the Activity in [1] is 59.3%; in test [3], 10 - 15%; in test [4] it was 15 - 18%. The outcome in test [12], in test [13], in [14], in [15], in test [16] and in test [17] was Active. For the same molecule, the result in test [18], in test [19], in test [20], in test [21], in [22] and in test [23] was Active. For the same molecule, in test [5], the outcome was inactive.
